# Assay results as given in the EternaBench riboswitch data.
# Test system: MS2 coat protein
# Experiment: apparent Kd, MS2 coat protein; higher = weaker binding; RNA-MaP array; FMN 200 µM where present
# Summary of the method: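 Two titrations, one without ligand and one with constant ligand, were run with SNAP-549-labelled MS2 coat protein from 0.7 or 1.5 nM, doubling to 3 µM. The targets were designs transcribed by stalled E. coli RNA polymerase on Illumina sequencing-chip clusters, in 100 mM Tris-HCl pH 7.5, 80 mM KCl, 4 mM MgCl2, BSA, DTT, yeast tRNA and Tween-20. The apparent Kd is the median of filtered per-cluster binding-curve fits, with green signal normalised to red-channel RNA signal and control-cluster median Fmax.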
# [1] = designed as: OFF switch for flavin mononucleotide, no ligand
# [2] = ligand present: flavin mononucleotide, designed as: OFF switch for flavin mononucleotide
# [3] = designed as: ON switch for flavin mononucleotide, no ligand
# [4] = ligand present: flavin mononucleotide, designed as: ON switch for flavin mononucleotide
Sequence,apparent Kd [1],apparent Kd [2],apparent Kd [3],apparent Kd [4]
AUUUUAAUAUAGGAUAUCGAUUUUAUUAUUUAACGAGAAGGAUAAACAUGAGGAUCACCCAUGUGGUAUCAUGG,0.158 µM,0.14 µM,–,–
AUUUUACAUGAGGAUCACCCAUGUUUUGGUGGAUCAGGAUAUAGAUCGGAUGAGUUCUGGCUAGAAGGGAUAUAUA,–,–,0.0936 µM,0.0865 µM
AUUUUGCUCGCAGGAUAUCAGGAAAUGUUGAUCUUCUGUAUCUCCUACAUGAGGAUCACCCAUGUUGAGAAGGGCGAUGGCAAU,0.106 µM,0.358 µM,–,–
AUUUUGUGAGGAUAUGUGGCUUCGAUCGUGAGAUCGAGGCUACAGAAGGCACAUGAGGAUCACCCAUGUUCCUA,0.0206 µM,0.206 µM,–,–
CAAAUCUGAGGAUAUCGAUAUUUGUACAUGAGGAUCACCCAUGUCCUAUUUAUUAUAUUUCGAGAAGGCAGUGUAU,0.0195 µM,0.0172 µM,–,–
CAAGCCAUUCGCAACUGCCGGCCGCAGGAUAUGGGUCGUUUAUACAUGAGGAUCACCCAUGUCGCCUAGAAGGGCGGCUGGGUC,–,–,0.26 µM,0.0389 µM
CAAGGGCAUGAGAAGGCAUAAUAUAUAAUACCACAUGUUUACAUGAGGAUCACCCAUGUUACCUAUGAGGAUAUCAUGCCUACA,0.0144 µM,0.0129 µM,–,–
CAAGGGUUAGGAUAUGGACGCUUAUAUUUGUAGCGGCGAAGCCAGAAGGAACAUGAGGAUCACCCAUGUUGGGA,0.0604 µM,0.108 µM,–,–
CAAUGUCAAAAGGAUAUUGCCAGCAUAAAUGGUCGAGAAGGUUUGACAUGAGGAUCACCCAUGUAAUGAACCUG,0.0146 µM,0.0512 µM,–,–
CAAUUUAUAACAGGAUAUGUAAUACAAUAGUUAAUAGAAGGGUUUAAUACAUGAGGAUCACCCAUGUCAUGUGUCAUAAUUACC,0.033 µM,0.026 µM,–,–
CACAAGAAAGUCGAAGGUUGAAGUAGAAGGACAAUAACAUGACAUGAGGAUCACCCAUGUGCCAUGUAGGAUAUGCUUUAAUCG,0.00854 µM,0.00834 µM,–,–
CACCGUUACAGAGGAUAUCGUACAUGAGGAUCACCCAUGUAAUAAAUGAGAAUUUCGGAUGUAUGCGAGAAGGCUGGAAUCGGC,0.0285 µM,0.0362 µM,–,–
CACGGUGAUGUAGGAUAUACGCUGGAAUACAGCGUAGAAGGACAUGAGGAUCACCCAUGUAAAGUGUCUCCGAAUAACACCGUG,0.0338 µM,0.0633 µM,–,–
CACGUACAUGAGGAUCACCCAUGUUAGGAUAUGUUUACCGGAAGGCAUUCUUGGGUAAACAGAAGGGACGAAAC,0.0225 µM,0.0318 µM,–,–
CACUGCAAUGUAGGAUAUCGACUGGAAUACAGUCGAGAAGGACAUGAGGAUCACCCAUGUACUAAUAGUGAUAAUAAAGCAGUG,0.0146 µM,0.0541 µM,–,–
CACUGCAAUGUAGGAUAUCGACUGGAAUACAGUCGAGAAGGACAUGAGGAUCACCCAUGUACUUUGAGUGAAUAAUAAGCAGUG,0.0159 µM,0.0594 µM,–,–
CACUGCAAUGUAGGAUAUCGACUGGAUAACAGUCGAGAAGGACAUGAGGAUCACCCAUGUACUAAUAGUGAUAAUAAAGCAGUG,0.0135 µM,0.055 µM,–,–
CAGAACGUCUGAUGAGACCCGCGGCAGGAUAUGCCUGACGUGGACAUGAGGAUCACCCAUGUAAGGCAGAAGGGCCGUUCAGUG,0.023 µM,0.0955 µM,–,–
CAGAAGUCAGGAUAUGCUGCUCGUCACUUGCGUGAUGAGUAGCAGAAGGGACAUGAGGAUCACCCAUGUAAAGC,0.0535 µM,0.0871 µM,–,–
CAGAGGAUGUAAGGAUAUCGUCAGGAAUACUGACGAGAAGGUACAUGAGGAUCACCCAUGUAUAUGAAAGAUAAUAAACCUCUG,0.0144 µM,0.0172 µM,–,–
CAGCAAGUCACAGGAUAUGGUGAUGUACAUGAGGAUCACCCAUGUCCGUCUUCUCUCACAAGAUGCCAGAAGGGUGACUUCCGG,–,–,0.95 µM,0.135 µM
CAGCGAAAGCUGAAUCUGUAGAGAGAGGAUAUACAAGAAUAAGUCCAUACAUGAGGAUCACCCAUGUAGAAGGCUCUCUACAGU,0.00728 µM,0.0254 µM,–,–
CAGCGAAAGUAGAAGGCAGUACUGAUACAGUACUGAGGAUAUACAUGAGGAUCACCCAUGUACUUCAGCUGGAAAUAAAUAAAU,0.00594 µM,0.00697 µM,–,–
CAGCGCUGUCGAGAGGAUAUGCAGUGAUGGACAUGAGGAUCACCCAUGUUAGCGAUAGCAUUACGGUAGAAGGCUCUACAGCUGC,–,–,0.018 µM,0.0151 µM
CAGCGCUGUUGAGAGGAUAUGCGGUGAUGGACAUGAGGAUCACCCAUGUUAGCGACAGCAUUACGGUAGAAGGCUCCACAGCUGC,–,–,0.0229 µM,0.0138 µM
CAGCGGUCAGGAUAUGCAUGGCGGGACUUGCGUCGUGGCGUGGAGAAGGGACAUGAGGAUCACCCAUGUGGGAA,0.134 µM,0.0819 µM,–,–
CAGCUACCCAGUAUGGGUAUUUUUACAGAAGGCCAGGUACAUGAGGAUCACCCAUGUUAAGUUAUGGAGGAUAUGUUAGUGUAU,–,–,0.0279 µM,0.00718 µM
CAGGAGAACACAGGAUAUCCGUAAGACAUGAGGAUCACCCAUGUUUGUGGCCCGCCAGGGCUGACGGAGAAGGGUGACUCGCAC,–,–,0.00904 µM,0.00581 µM

Sequence,apparent Kd [1],apparent Kd [2],apparent Kd [3],apparent Kd [4]
CAGGAUAGAGGAUAUACAUAGAUACAGAUUCAUGUGAUCCUACAUGAGGAUCACCCAUGUAGAAGGCUAUCCUG,0.315 µM,0.0395 µM,–,–
CAGGUAGACUGAGGAUAUACACAAAACAGCUAGUCUAUCUAGCUGAUCACAUGAGGAUCACCCAUGUAGAAGGCAGUCUGCCUG,0.0192 µM,0.0552 µM,–,–
CAGUACUGAGGAUAUACAUGAGGAUCACCCAUGUGUUCCAGCUAGGAAACUAGCAAAAGUAGAAGGUAGUACUG,0.0137 µM,0.0565 µM,–,–
CAGUACUGAGGAUAUACAUGAGGAUCACCCAUGUGUUCCAGCUAGGAAACUAGCAUAAGUAGAAGGCAGUACUG,0.0212 µM,0.354 µM,–,–
CAGUACUGAGGAUAUACAUGAGGAUCACCCAUGUGUUCCAGCUAGGAAACUGGCAAAAGUAGAAGGCAGUACUG,0.0228 µM,0.32 µM,–,–
CAGUACUGAGGAUAUACAUGAGGAUCACCCAUGUGUUCCAGGUAGGAAACUAGCAAAAGUAGAAGGCAGUACUG,0.019 µM,0.127 µM,–,–
CAGUACUGAGGAUAUACAUGAGGAUCACCCAUGUGUUCCUUGUAGGAUAUCCGCAAAAGUAGAAGCCAGAAGGAGAUGUGCCUA,0.2 µM,0.119 µM,–,–
CAGUACUGAGGAUAUACAUGAGGAUCACCCAUGUGUUCGUGGUAGGAUAUCCGCAAAAGUAGAAGCCAGAAGGAGAUGUGCGUG,0.0177 µM,0.0139 µM,–,–
CAGUACUGAGGAUAUACAUGAGGAUCACCCAUGUGUUGCAGCUAGGAAACUAGCAAAAGUAGAAGGCAGUACUG,0.0107 µM,0.021 µM,–,–
CAGUGCAAUGUAGGAUAUGCUCAGGAAUACUGAGCAGAAGGACAUGAGGAUCACCCAUGUCAAAUGAAAGAUAAUAAAGCACUG,0.0146 µM,0.0189 µM,–,–
CAUAAGAUAGGAUAUACAGGCCCGUCUUUAUAUUGAUCCCGACAUGAGGAUCACCCAUGUAGAAGGAUCAUAUG,0.0137 µM,0.0152 µM,–,–
CAUGUCCUCACAGGAUAUGCAAUGUAUUUCAUUGCAGAAGGGUGAAUACAUGAGGAUCACCCAUGUGGACAUGAUAUAUUUAAG,–,–,0.88 µM,0.0766 µM
CAUGUCUGAGGAUAUCGUUUUUUGUACAUGAGGAUCACCCAUGUCCUAUUUUUUUUAUUUCGAGAAGGCAGUGUAU,0.0477 µM,0.0377 µM,–,–
CAUUAAUUCAUUAUAGUUAUUAUACAGGAUAUGUUACAUGAGGAUCACCCAUGUAUUCAUGGUAAACAGAAGGGUAAUACUCGU,0.0493 µM,0.0459 µM,–,–
CAUUAAUUCAUUAUAGUUAUUAUACAGGAUAUGUUACAUGAGGAUCACCCAUGUAUUCAUGGUAAACAGAAGGGUAAUUCUAGU,0.0201 µM,0.0197 µM,–,–
CAUUUACAGGGAGGAUAUACAUGAGGAUCACCCAUGUCAUCAUACGAUCUUUCUUUUGUAUGAGUGUAGAAGGCCCAACUACCA,0.0136 µM,0.0146 µM,–,–
CCAACGUACAAUUUAGAUCUACAUGAGGAUCACCCAUGUACGGAGGAUAUCAGCUCGAAUAGAGCUGAGAAGGCCGAAUUAAUU,–,–,0.371 µM,0.0894 µM
CCACCCUGAGGAUAUCCACCCUCAUACAUGAGGAUCACCCAUGUUCAUGCCUGAGUUCCCGGAGAAGGCAGAUUCC,0.109 µM,0.0872 µM,–,–
CCACCCUGAGGAUAUCCACCCUGAUACAUGAGGAUCACCCAUGUUAAUGCCUGAGUUCCCGGAGAAGGCAGAUUCC,0.0405 µM,0.0347 µM,–,–
CCAGCCGUUCAAGGAUAUGACAUGAGGAUCACCCAUGUGAAGUCGAACAUUGAUGCACACCUUAGUCAGAAGGUGGAUGGGUCU,0.0309 µM,0.0965 µM,–,–
CCAGCGUAUGUGAGGAUAUGCUGGUCCUUGGAUCAGCAGAAGGCACAUGAGGAUCACCCAUGUGAGAACGUUGG,0.0265 µM,0.187 µM,–,–
CCAGCGUGUGUGAGGAUAUGCUGGUCCUUGGAUCAGCAGAAGGCACAUGAGGAUCACCCAUGUGAGUACGUUGG,0.0169 µM,0.0594 µM,–,–
CCAUAAAAGAUCCAAAAUUACAACAUGAGGAUCACCCAUGUGCAGGAUAUCGUGAAAGUAAAAUACGAGAAGGGCAAACACUGC,0.365 µM,0.442 µM,–,–
CCAUAAAAGAUCCAAAAUUACAACAUGAGGAUCACCCAUGUGCAGGAUAUCGUGCCAGUGAUGUACGAGAAGGGCAGACACUGC,0.356 µM,0.4 µM,–,–
CCAUAAUUGAUCCAAUUUUACAACAUGAGGAUCACCCAUGUGCAGGAUAUCGUGAAAGUUAAAUACGAGAAGGGCAAGAACUGC,0.56 µM,0.356 µM,–,–
CCAUAUAGGUAGGAUAUCGAUUUUAAUUAAUAUCGAGAAGGGUCAACAUGAGGAUCACCCAUGUCAGCAUGUAC,0.0804 µM,0.0755 µM,–,–
CCAUGGCAUGUAGGAUAUCUCUGACAAAGUCAGAGAGAAGGACAUGAGGAUCACCCAUGUAAACCGAAAGGAACAUAGCCAUGG,0.00631 µM,0.00626 µM,–,–
